Assay results reported in ChEMBL document CHEMBL1143714, “Nocardichelins A and B, siderophores from Nocardia strain acta 3026” (2007).
The source made the active and inactive calls. The rule behind the calls is not given here.

Tests used:
[1] = tested on: Saccharomyces cerevisiae; assay: Growth inhibition against yeast after 48 hrs by agar plate diffusion assay; type: functional, organism-based
In short: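 10 µL sample aliquots applied to 6 mm filter disks placed on inoculated test plates; fungal plates incubated 48 h at temperature optimal for the test organism; activity read from growth inhibition on agar.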

[2] = tested on: HepG2; assay: Growth inhibition of human HepG2 cells after 48 hrs; type: functional; conditions: HepG2, 48 h
In short: (§1)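 Run per NCI guidelines. Cells grown in RPMI 1640 with 10% fetal calf serum, 5% CO2, humidified. Compounds added after 24 h as DMSO solutions at 0.1-10 µg/mL, 0.1% final DMSO, then 48 h further culture. Cell count by sulforhodamine B protein staining. GI50 (50% growth inhibition) and TGI derived.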

[3] = Growth inhibition of human MCF cells after 48 hrs; type: functional; in short: as §1
[4] = tested on: AGS; assay: Growth inhibition of human AGS cells after 48 hrs; type: functional; in short: as §1

GI50 [2] | GI50 [4] | SMILES | Activity [1] | TGI [2] | GI50 [3] | TGI [3] | TGI [4]
69.9 nM | 44.7 nM | CCCCCCCCCCC/C=C\C(=O)N(O)CCCCCNC(=O)CCC(=O)N(O)CCCCCNC(=O)[C@@H]1COC(c2ccccc2O)=N1 [NOCARDICHELIN B] | inactive | 335 nM | 1130 nM | 3490 nM | 1500 nM
282 nM | 28.2 nM | CCCCCCCCCCCCC/C=C\C(=O)N(O)CCCCCNC(=O)CCC(=O)N(O)CCCCCNC(=O)[C@@H]1COC(c2ccccc2O)=N1 [NOCARDICHELIN A] | inactive | 471 nM | 202 nM | 538 nM | 202 nM
